A word on the MIC: it is the least concentration at which growth counts as inhibited. High values mean weaker potency, low ones greater potency.

Assay [1] deals with Plasmodium berghei. As to the kind of experiment: Antimalarial activity as survivor numbers at day 60 for drug-sensitive Plasmodium berghei infected mice (Mus musculus) at 80 mg/kg subcutaneous dose over 72 hr. It is filed as functional. In outline: (§1)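 Mice infected with drug-sensitive P. berghei got one subcutaneous dose in sesame or peanut oil 72 h postinfection. Read-out is the number of mice alive at 60 days postinfection, termed "cured", without subinoculation to confirm parasitological cure. Groups of five per dose, or 10 where indicated.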

Assay [2] has as its system Plasmodium berghei. Kind of assay: Antimalarial activity as toxic deaths 2-5 days post infection for drug-sensitive Plasmodium berghei infected mice (Mus musculus) at 320 mg/kg subcutaneous dose over 72 hrs. Format: functional. In outline:
(§2)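 P. berghei (drug-sensitive) infected mice dosed once subcutaneously 72 h postinfection, compound in sesame or peanut oil. Read-out is the count of deaths on days 2–5 after infection, attributed to drug toxicity. Five animals per dose level, or 10 where indicated.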

The subject of assay [3] is Plasmodium berghei. As to the kind of experiment: Antimalarial activity as toxic deaths 2-5 days post infection for drug-sensitive Plasmodium berghei infected mice (Mus musculus) at 640 mg/kg subcutaneous dose over 72 hr. Format: functional. In outline: as §2
For assay [4], the system named is Plasmodium berghei. As to the kind of experiment: Antimalarial activity as survivor numbers at day 60 against drug-sensitive Plasmodium berghei infected mice (Mus musculus) at 160 mg/kg subcutaneous dose after 72 hr. It is filed as functional. The essentials: as §1
For assay [5], the system named is Plasmodium berghei. Kind of assay: Antimalarial activity as survivor numbers at day 60 for drug-sensitive Plasmodium berghei infected mice (Mus musculus) at 40 mg/kg over 72 hr. Format: functional. In outline:
as §1

Assay [6] has as its system Plasmodium berghei. Kind of assay: Antimalarial activity as change in MST for drug-sensitive Plasmodium berghei infected mice (Mus musculus) at 40 mg/kg subcutaneous dose over 72hr. It is filed as functional.
Assay [7] concerns Staphylococcus aureus. As to the kind of experiment: In vitro antibacterial activity against […] U.C-76. Format: functional. In outline:
(§3)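 Antibacterial testing in vitro by gradient-plate test. Read-out was the minimum inhibitory concentration, with values exceeding 25 reported as >25.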

Assay [8] concerns Plasmodium berghei. Kind of assay: Antimalarial activity as change in MST against drug-sensitive Plasmodium berghei infected mice (Mus musculus) at 20 mg/kg subcutaneous dose after 72h. Format: functional.
Assay [9] relates to Plasmodium berghei. Kind of assay: In vivo antimalarial activity against drug-sensitive Plasmodium berghei in mice (Mus musculus) after 320 mg/kg subcutaneous dose for 72 hrs as survivors 60 days post infection.
For assay [10], the system named is Staphylococcus aureus. Kind of assay: In vitro antibacterial activity against […] S 18713. Format: functional. The essentials: as §3
For the next assay, the system named is Enterococcus faecalis. Kind of assay: In vitro antibacterial activity against Streptococcus faecalis MGH-2. It is filed as functional. The essentials: as §3
Assay [11] relates to Plasmodium berghei. Kind of assay: Antimalarial activity as change in MST for drug-sensitive Plasmodium berghei infected mice (Mus musculus) at 80mg/kg subcutaneous dose over 72h. It is filed as functional.
The next assay has as its system Escherichia coli. Kind of assay: Tested in vitro against Escherichia coli Vogel. by gradient-plate test. It is filed as functional. The essentials: as §3
Assay [12] concerns Mycobacterium tuberculosis. As to the kind of experiment: In vitro antibacterial activity against Mycobacterium tuberculosis H37Rv. Format: functional. In outline:
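Mycobacterium tuberculosis tested in vitro by gradient-plate test; minimum inhibitory concentration reported.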

Assay [13] concerns Plasmodium berghei. As to the kind of experiment: Antimalarial activity as survivor numbers at day 60 for drug-sensitive Plasmodium berghei infected mice (Mus musculus) at 640 mg/kg subcutaneous dose over 72 hr. It is filed as functional. In outline: as §1
The test system of assay [14] is Pseudomonas aeruginosa. As to the kind of experiment: In vitro against Pseudomonas aeruginosa 28. by gradient-plate test. It is filed as functional. The essentials: as §3
The test system of the next assay is Shigella sonnei. As to the kind of experiment: In vitro antibacterial activity against Shigella sonnei C-10. It is filed as functional. In outline: as §3
Assay [15] concerns Plasmodium berghei. Kind of assay: Antimalarial activity as survivor number at day 60 against drug-sensitive Plasmodium berghei infected mice (Mus musculus) at 160 mg/kg subcutaneous dose after 72 hr. Format: functional. In outline: as §1
In assay [16] the test system is Plasmodium berghei. As to the kind of experiment: Antimalarial activity as survivor numbers at day 60 for drug-sensitive Plasmodium berghei infected mice (Mus musculus) at 320 mg/kg subcutaneous dose over 72 hrs. Format: functional. The essentials: as §1
The subject of assay [17] is Plasmodium berghei. Kind of assay: Antimalarial activity as survivor numbers at day 60 for drug-sensitive Plasmodium berghei infected mice (Mus musculus) at 40 mg/kg subcutaneous dose over 72 hr. It is filed as functional. In outline:
as §1

Assay [18] has as its system Plasmodium berghei. Kind of assay: Antimalarial activity as change in MST against drug-sensitive Plasmodium berghei infected mice (Mus musculus) at 160 mg/kg subcutaneous dose after 72h. It is filed as functional.
The test system of assay [19] is Plasmodium berghei. As to the kind of experiment: Antimalarial activity as change in MST for drug-sensitive Plasmodium berghei infected mice (Mus musculus) at 640 mg/kg subcutaneous dose over 72 hr. It is filed as functional.
The test system of assay [20] is Pseudomonas aeruginosa. As to the kind of experiment: Compound was tested in vitro against Pseudomonas aeruginosa 28. by gradient-plate test. Format: functional. The essentials: as §3
Assay [21] deals with Staphylococcus aureus. As to the kind of experiment: Compound was tested in vitro against […] S 18713 by gradient-plate test. Format: functional. In outline: as §3
The subject of assay [22] is Plasmodium berghei. As to the kind of experiment: Antimalarial activity as change in MST for drug-sensitive Plasmodium berghei infected mice (Mus musculus) after 72 hrs at 320 mg/kg subcutaneous dose. It is filed as functional.
For assay [23], the system named is Staphylococcus aureus. Kind of assay: Compound was tested in vitro against […] U.C-76. by gradient-plate test. It is filed as functional. The essentials:
as §3

Assay [24] concerns Plasmodium berghei. Kind of assay: Antimalarial activity as change in MST for drug-sensitive Plasmodium berghei infected mice (Mus musculus) at 80 mg/kg subcutaneous dose over 72 hr. It is filed as functional.
Assay [25] deals with Plasmodium berghei. As to the kind of experiment: Antimalarial activity as change in MST against drug-sensitive Plasmodium berghei infected mice (Mus musculus) at 160 mg/kg subcutaneous dose after 72 hr. It is filed as functional.
Assay [26] has as its system Plasmodium berghei. Kind of assay: Antimalarial activity as change in MST against drug-sensitive Plasmodium berghei infected mice (Mus musculus) at 20 mg/kg subcutaneous dose after 72 hr. It is filed as functional.
The test system of assay [27] is Plasmodium berghei. Kind of assay: Antimalarial activity as change in MST for drug-sensitive Plasmodium berghei infected mice (Mus musculus) at 40 mg/kg subcutaneous dose over 72 hr. Format: functional.

Converted amounts (≈) assume the structure as drawn.

On to `Nc1nc(N)c2c(Cl)c(NCc3ccc(Cl)c(Cl)c3)ccc2n1`, for which the survivors at day 60 in the assay with Plasmodium berghei [1], in the assay on Plasmodium berghei [4] and with Plasmodium berghei [5] was 5 throughout. Besides, the toxic deaths with Plasmodium berghei [2] and in the assay with Plasmodium berghei [3] was 5 each time.
Consider `Nc1nc(N)c2cc(S(=O)(=O)N3CCOCC3)ccc2n1`, for which the “Delta MST” value was found to be 4.7 days with Plasmodium berghei [6], 1.7 days in the assay on Plasmodium berghei [8] and 14.5 days with Plasmodium berghei [11]. The MIC with Staphylococcus aureus [7] is 2 µg/mL (≈ 6.47 µM); against Staphylococcus aureus [10], more than 25 µg/mL; in the assay on Enterococcus faecalis, less than 0.25 µg/mL; in the assay with Escherichia coli, more than 25 µg/mL; in assay [12], more than 25 µg/mL; in the assay with Pseudomonas aeruginosa [14] it was more than 25 µg/mL. In the assay on Shigella sonnei, this compound had an MIC of more than 25 µg/mL. The figures for the survivors at day 60 in the assay on Plasmodium berghei [9], in the assay on Plasmodium berghei [13] and in the assay with Plasmodium berghei [4] were 5, 10 and 10, respectively.
With `Nc1nc(N)c2cc(S(=O)(=O)c3ccc4ccccc4c3)ccc2n1`, the survivors at day 60 with Plasmodium berghei [15], in the assay on Plasmodium berghei [1], in the assay with Plasmodium berghei [16] and in the assay with Plasmodium berghei [17] was 5 in each case.
Regarding `CN1CCN(S(=O)(=O)c2ccc3nc(N)nc(N)c3c2)CC1`, the “Delta MST” value was found to be 4.4 days in the assay on Plasmodium berghei [18]; 1 days with Plasmodium berghei [6]; 11.8 days with Plasmodium berghei [19]; 0.3 days in the assay with Plasmodium berghei [8]; 1.5 days in the assay on Plasmodium berghei [11]; 8.9 days in the assay with Plasmodium berghei [22]. Further, the MIC in the assay on Enterococcus faecalis was 2 µg/mL (≈ 6.2 µM); in the assay on Escherichia coli it was more than 25 µg/mL; against Pseudomonas aeruginosa [20] it was more than 25 µg/mL; in assay [12] it was more than 25 µg/mL; with Staphylococcus aureus [21], more than 25 µg/mL; with Shigella sonnei it was more than 25 µg/mL. In the assay with Staphylococcus aureus [23], this compound gave an MIC of 2 µg/mL (≈ 6.2 µM).
As for `Nc1nc(N)c2cc(S(=O)(=O)N3CCCC3)ccc2n1`, the “Delta MST” value with Plasmodium berghei [18] came out at 8.7 days; with Plasmodium berghei [6], 5 days; with Plasmodium berghei [8], 0.5 days; with Plasmodium berghei [11], 6.9 days. Also, the MIC in the assay with Staphylococcus aureus [7] is less than 0.25 µg/mL; against Staphylococcus aureus [10], 2 µg/mL (≈ 6.82 µM); against Enterococcus faecalis, less than 0.25 µg/mL; against Escherichia coli it was 10 µg/mL (≈ 34.1 µM); with Pseudomonas aeruginosa [20], more than 25 µg/mL; in [12], 10 µg/mL (≈ 34.1 µM). Further, the MIC with Shigella sonnei was more than 25 µg/mL. Moreover, the survivors at day 60 amounted to 5 in the assay with Plasmodium berghei [9] and 10 with Plasmodium berghei [13].
In the case of `CC1(C)N=C(N)N=C(N)N1c1ccc(Cl)cc1.Cl` [CHLORCYCLOGUANIL HYDROCHLORIDE], the “Delta MST” value with Plasmodium berghei [19] is 5 days; in the assay on Plasmodium berghei [24], 21.6 days; in the assay on Plasmodium berghei [25], 5 days; with Plasmodium berghei [22] it was 3 days; in the assay with Plasmodium berghei [26], 7.9 days; in the assay with Plasmodium berghei [27], 13.4 days.
